# Activity calls are given as the source filed them.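 How the source made its calls: active means inhibition of 30% or more at any tested concentration; inactive means the rest.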
# Molecular target: Leucine aminopeptidase (Plasmodium falciparum (isolate 3D7)) (UniProt Q8IL11)
# Assay: inhibition of P. falciparum M17 leucine aminopeptidase – biochemical, QFRET, H-Leu-NHMec substrate, set 3, selectivity assay for PFM1AAP inhibitor project, dose response (AID 624164)
# Conditions: purified rPFM17LAP, H-Leu-NHMec fluorogenic cleavage
# Summary of the method: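 Assay system – recombinant PFM17LAP enzyme · Quantity – enzyme 5 µg/mL · Measured by – fluorescence of released NHMec, excitation 370 nm, emission 460 nm · Doses – 10-point twofold series, 100 to 0.2 µM, 2% DMSO · Timing – enzyme reaction with compound, 90 min at room temperature · Control set – enzyme-free background · Reagent – H-Leu-NHMec 0.1 mM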
# Sequence of Leucine aminopeptidase (Plasmodium falciparum (isolate 3D7)) (Q8IL11 whole entry, looked up): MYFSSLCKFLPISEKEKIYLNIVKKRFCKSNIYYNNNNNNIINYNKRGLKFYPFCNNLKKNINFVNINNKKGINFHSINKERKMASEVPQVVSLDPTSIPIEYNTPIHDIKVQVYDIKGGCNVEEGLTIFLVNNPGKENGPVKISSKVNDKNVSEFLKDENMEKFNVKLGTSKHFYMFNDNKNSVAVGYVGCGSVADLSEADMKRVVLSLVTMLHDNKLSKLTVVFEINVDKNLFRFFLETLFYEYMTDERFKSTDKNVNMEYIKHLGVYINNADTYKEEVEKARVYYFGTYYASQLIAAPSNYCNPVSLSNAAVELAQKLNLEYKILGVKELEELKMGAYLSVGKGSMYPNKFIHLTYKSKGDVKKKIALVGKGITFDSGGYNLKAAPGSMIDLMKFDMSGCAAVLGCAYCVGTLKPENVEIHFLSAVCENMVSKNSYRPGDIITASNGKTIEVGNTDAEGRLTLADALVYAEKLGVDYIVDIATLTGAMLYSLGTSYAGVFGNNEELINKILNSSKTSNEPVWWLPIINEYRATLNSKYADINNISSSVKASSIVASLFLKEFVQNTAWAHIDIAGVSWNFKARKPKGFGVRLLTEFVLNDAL
Structure (SMILES),inhibition (at 100 µM (top of the series)),IC50,further results
O=C(NCc1cccc(F)c1)C1CCN(S(=O)(=O)c2cc(Br)c(Br)s2)CC1,inactive,–,–
O=C(NCc1ccc2c(c1)OCO2)C1CCN(S(=O)(=O)c2ccc(Br)s2)CC1,–,16.4 µM,–
O=C(NCc1cccc(F)c1)C1CCN(S(=O)(=O)c2ccc(Cl)s2)CC1,–,50 µM,–
O=C(NCc1ccc2c(c1)OCO2)C1CCN(S(=O)(=O)c2ccc(Br)cc2)CC1,inactive,–,–
O=C(NCc1ccc(F)cc1)C1CCN(S(=O)(=O)c2sccc2Br)CC1,inactive,–,–
O=C(NCc1ccc2c(c1)OCO2)C1CCN(S(=O)(=O)c2ccc(Cl)s2)CC1,–,35.4 µM,–
O=C(NCc1ccccc1F)C1CCN(S(=O)(=O)c2ccc(Br)cc2)CC1,–,82.3 µM,–
O=C(NCCc1ccc2c(c1)OCO2)C1CCN(S(=O)(=O)c2cc(Br)c(Br)s2)CC1,inactive,–,–
O=C(Nc1ccc2c(c1)OCO2)C1CCN(S(=O)(=O)c2sccc2Br)CC1,inactive,–,–
O=C(NCc1ccc(F)cc1)C1CCN(S(=O)(=O)c2ccc(Cl)s2)CC1,–,43.6 µM,–
O=C(NCc1ccc2c(c1)OCO2)C1CCN(S(=O)(=O)c2sccc2Br)CC1,–,–,inhibition (at 50 µM (top of the series)): inactive
O=C(NCc1ccccc1F)C1CCN(S(=O)(=O)c2ccc(Cl)s2)CC1,–,50 µM,–
O=C(NCc1ccc(F)cc1)C1CCN(S(=O)(=O)c2ccc(Br)s2)CC1,–,44.3 µM,–
O=C(NCc1ccc(F)cc1)C1CCN(S(=O)(=O)c2ccc(Br)cc2)CC1,inactive,–,–
O=C(Nc1ccc2c(c1)OCO2)C1CCN(S(=O)(=O)c2ccc(Cl)s2)CC1,inactive,–,–
O=C(NCc1ccc(F)cc1)C1CCN(S(=O)(=O)c2cc(Br)c(Br)s2)CC1,inactive,–,–
O=C(NCCc1ccc2c(c1)OCO2)C1CCN(S(=O)(=O)c2sccc2Br)CC1,inactive,–,–
O=C(NCCc1ccc2c(c1)OCO2)C1CCN(S(=O)(=O)c2ccc(Cl)s2)CC1,inactive,–,–
O=C(NCCc1ccc2c(c1)OCO2)C1CCN(S(=O)(=O)c2ccc(Br)cc2)CC1,inactive,–,–
O=C(Nc1ccc2c(c1)OCO2)C1CCN(S(=O)(=O)c2ccc(Br)cc2)CC1,inactive,–,–

# Further lines, with some results ahead:
inhibition (at 100 µM (top of the series)),IC50,Structure (SMILES),further results
inactive,–,O=C(NCCc1ccc2c(c1)OCO2)C1CCN(S(=O)(=O)c2ccc(Br)s2)CC1,–
inactive,–,O=C(NCc1ccccc1F)C1CCN(S(=O)(=O)c2sccc2Br)CC1,–
inactive,–,O=C(Nc1ccc2c(c1)OCO2)C1CCN(S(=O)(=O)c2ccc(Br)s2)CC1,–
inactive,–,O=C(NCc1cccc(F)c1)C1CCN(S(=O)(=O)c2sccc2Br)CC1,–
inactive,–,O=C(NCc1ccccc1F)C1CCN(S(=O)(=O)c2cc(Br)c(Br)s2)CC1,–
–,50.6 µM,O=C(NCc1cccc(F)c1)C1CCN(S(=O)(=O)c2ccc(Br)cc2)CC1,–
–,28.5 µM,O=C(NCc1ccccc1F)C1CCN(S(=O)(=O)c2ccc(Br)s2)CC1,–
inactive,–,O=C(Nc1ccc2c(c1)OCO2)C1CCN(S(=O)(=O)c2cc(Br)c(Br)s2)CC1,–
inactive,–,O=C(NCc1ccc2c(c1)OCO2)C1CCN(S(=O)(=O)c2cc(Br)c(Br)s2)CC1,–
–,24.7 µM,O=C(NCc1cccc(F)c1)C1CCN(S(=O)(=O)c2ccc(Br)s2)CC1,–

# Source: PubChem BioAssay AID624164 (Southern Research Specialized Biocontainment Screening …, 2012)
